Results reported in ChEMBL document CHEMBL3526151, “Reversible disulfide formation of the glutamate carboxypeptidase II inhibitor E2072 results in prolonged systemic exposures in vivo” (Drug Metab Dispos, 2012).

Experiments:
[1] = Protein binding in cynomolgus monkey serum at 10 uM after 1 hr by LC-MS/MS analysis; type: ADME, Macaca fascicularis; conditions: read-out: PB (converted)
Outline: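 Serum from the named species spiked to 10 μM and held 1 h at 37°C, then ultrafiltered through a 5000 Da cutoff device (45 min, 37°C, 1800g). Filtrate and unfiltered serum extracted and measured by LC-MS/MS; % bound = 100 − (Cu/Cs × 100).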

[2] = Cmax in Sprague-Dawley rat at 0.1 mg/kg, po administered via gavage measured under fasted conditions by LC-MS/MS analysis; type: ADME, organism-based; design: dose 0.1 mg/kg, route oral; conditions: in vivo
Outline: (§1)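 Fasted male Sprague-Dawley rats (280–330 g) received 0.1, 1, 10 or 30 mg/kg by oral gavage in 50 mM HEPES buffered saline, pH 7.4. Blood drawn at 0.25–24 h into heparin/NEM tubes; plasma analyzed by LC-MS/MS. Cmax taken as observed. AUC by linear trapezoidal rule with extrapolation by λz. Cl/F and Vd/F reported. Mean ± S.D., n = 4–9.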

[3] = AUC(0 to infinity) in Sprague-Dawley rat at 30 mg/kg, po administered via gavage measured under fasted conditions by LC-MS/MS analysis; type: ADME, organism-based; design: time infinity, dose 30 mg/kg, route oral; conditions: plasma; outline: as §1
[4] = AUC(0 to last) in Sprague-Dawley rat at 30 mg/kg, iv administered as bolus injection measured under fasted conditions by LC-MS/MS analysis; type: ADME, organism-based; design: time 0 - last, dose 30 mg/kg, route intravenous; conditions: plasma
Outline: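 Male Sprague-Dawley rats (280–330 g), jugular vein cannulated, fasted overnight until 4 h post-dose. Single tail-vein bolus of 0.1, 1, 10 or 30 mg/kg in 50 mM HEPES buffered saline, pH 7.4. Blood drawn 0–24 h into heparin tubes containing NEM. Plasma quantified by LC-MS/MS after NEM derivatization. Noncompartmental analysis: AUClast by linear trapezoidal rule, Cl = dose/AUC0-∞. Mean ± S.D., n = 4–9.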

Rattus norvegicus = assay: Analgesic activity in Sprague-Dawley rat chronic constriction injury model assessed as change in paw withdrawal latency at 10 mg/kg/day, po (reference value: -3.11 +/-0.34 s); type: functional
[5] = Phase 2 metabolic stability in dog liver microsomes assessed as compound remaining at 10 uM measured for 1 hr by LC-MS/MS analysis in absence of cofactors; type: ADME, Canis lupus familiaris; conditions: read-out: Stability
Outline: (§2)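 Cofactor-free controls were run for each microsomal incubation: 0.5 mg/ml liver microsomes with 10 µM compound, omitting cofactors, so that cofactor-independent degradation could be measured. Samples were taken up to 1 h, quenched with acetonitrile containing internal standard, and the percent remaining was determined by LC-MS/MS.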

[6] = Volume of distribution in Sprague-Dawley rat at 10 mg/kg, iv administered as bolus injection measured under fasted conditions by LC-MS/MS analysis; type: ADME, organism-based; design: dose 10 mg/kg, route intravenous; conditions: in vivo
Outline: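 Jugular-cannulated male Sprague-Dawley rats, 280–330 g, fasted overnight to 4 h post-dose. Single dose in 50 mM HEPES-buffered saline pH 7.4, by oral gavage or as tail-vein i.v. bolus. Blood into heparin/NEM tubes at 0–24 h. Plasma measured by LC-MS/MS; noncompartmental analysis; Tmax observed; Vd = dose/(AUCinf·λz).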

[7] = Oral bioavailability in Sprague-Dawley rat at 1 mg/kg administered via gavage measured under fasted conditions by LC-MS/MS analysis; type: ADME, organism-based; conditions: in vivo
[8] = Phase 1 metabolic stability in dog liver microsomes assessed as compound remaining at 10 uM measured for 1 hr by LC-MS/MS analysis in absence of cofactors; type: ADME, Canis lupus familiaris; conditions: read-out: Stability; outline: as §2
[9] = Phase 2 metabolic stability in rat liver microsomes assessed as compound remaining at 10 uM measured for 1 hr by LC-MS/MS analysis in absence of cofactors; type: ADME; conditions: read-out: Stability
Outline: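 Glucuronidation in liver microsomes of the named species, 0.5 mg/ml protein, compound at 10 μM final, in 50 mM Tris-HCl pH 7.5 with 8 mM MgCl2 and 25 μg/ml alamethicin. Preincubated at 37°C, then started with 2 mM UDPGA (final); cofactor-free controls run alongside. Duplicate reactions, sampled up to 1 h, quenched with cold acetonitrile plus internal standard; disappearance followed by LC-MS/MS.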

[10] = Apparent oral clearance in Sprague-Dawley rat at 10 mg/kg, po administered via gavage measured under fed conditions by LC-MS/MS analysis; type: ADME, organism-based; design: dose 10 mg/kg, route oral; conditions: in vivo
Outline: (§3)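 Nonfasted male Sprague-Dawley rats given a single 10 mg/kg oral dose in 50 mM HEPES buffered saline, pH 7.4. Plasma collected 0.25–24 h into heparin/NEM tubes and assayed by LC-MS/MS. Noncompartmental parameters derived, including Cl/F and Vd/F. Mean ± S.D., n = 6–9.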

[11] = Cmax in Sprague-Dawley rat kidney at 10 mg/kg, po administered as single dose measured per gm of tissue by LC-MS/MS analysis; type: ADME, organism-based; design: dose 10 mg/kg, route oral
Outline: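 Male Sprague-Dawley rats were dosed orally with 10 mg/kg/day, either once or daily for 5 days; n = 4 per group. Blood was taken by cardiac puncture and liver, kidney, brain and sciatic nerve were collected at 0–8 h post-dose. Tissues were homogenized in PBS containing NEM at equal volume per gram. NEM-derivatized analyte was extracted with methanol and quantified by LC-MS/MS (1–5000 ng/ml). Cmax is the observed value.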

[12] = AUC(0 to infinity) in Sprague-Dawley rat at 10 mg/kg, po administered via gavage measured under fed conditions by LC-MS/MS analysis; type: ADME, organism-based; design: time infinity, dose 10 mg/kg, route oral; conditions: plasma; outline: as §3
[13] = Phase 2 metabolic stability in human liver microsomes assessed as compound remaining at 10 uM measured for 1 hr by LC-MS/MS analysis in absence of cofactors; type: ADME; conditions: read-out: Stability; outline: as §2
[14] = Apparent volume of distribution in Sprague-Dawley rat at 10 mg/kg, po administered via gavage measured under fed conditions by LC-MS/MS analysis; type: ADME, organism-based; design: dose 10 mg/kg, route oral; conditions: in vivo; outline: as §3
[15] = Phase 2 metabolic stability in monkey liver microsomes assessed as compound remaining at 10 uM measured for 1 hr by LC-MS/MS analysis; type: ADME, Macaca mulatta; conditions: rhesus monkey, read-out: Stability
Outline: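 For glucuronidation, compound was preincubated at 37°C in 50 mM Tris-HCl, pH 7.5, with 0.5 mg/ml liver microsomes, 8 mM MgCl2 and 25 µg/ml alamethicin. Reactions were started in duplicate with 2 mM UDPGA (final). Samples were taken up to 1 h, quenched with acetonitrile containing internal standard, and compound disappearance was measured by LC-MS/MS.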

[16] = Tmax in cynomolgus monkey at 5 mg/kg, iv administered as bolus injection by LC-MS/MS analysis; type: ADME, organism-based, Macaca fascicularis; design: dose 5 mg/kg, route intravenous; conditions: in vivo
Outline: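 Cynomolgus monkeys (n=3) dosed at 5 mg/kg nominal, TCEP-treated 50 mM HEPES solution, either as i.v. bolus (cephalic or saphenous vein) or orally. Arterial cannula blood into heparin/NEM tubes for up to 9 days. Plasma parent and homodisulfide measured by LC-MS/MS; Tmax observed.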

[17] = Apparent volume of distribution in Sprague-Dawley rat at 30 mg/kg, po administered via gavage measured under fasted conditions by LC-MS/MS analysis; type: ADME, organism-based; design: dose 30 mg/kg, route oral; conditions: in vivo; outline: as §1

Which results are given for `O=C(O)c1cccc(-c2cccc(CCS)c2C(=O)O)c1`?
fraction unbound at 1 h, 10 µM [1]: 0.101; Cmax [2]: 62.6 ng/mL; AUC(0-inf) [3]: 76600 ng·h/mL; AUC(0-t) [4]: 202000 ng·h/mL; Time (Rattus norvegicus): -0.55 s; remaining at 1 h, 10 µM [5]: > 90%; Vd [6]: 1.43 L/kg; bioavailability [7]: 23.7%; remaining at 1 h, 10 µM [8]: > 90%; remaining at 1 h, 10 µM [9]: > 90%; CL/F [10]: 5 mL/min/kg; Cmax [11]: 405 ng/g; AUC(0-inf) [12]: 37100 ng·h/mL; remaining at 1 h, 10 µM [13]: > 90%; Vd/F [14]: 1.09 L/kg; remaining at 1 h, 10 µM [15]: > 90%; Tmax [16]: 4.8 min; Vd/F [17]: 2.39 L/kg
